Assay results as given in publication PMC9122571 (RSC Advances, 2020).

Columns and labels:
A549 cells [1] = test: Cell viability after H2O2 induced oxidative stress; assay type: cell-based, human; details: A549, 24 h pretreatment at 3.125–100 μM, then 800 μM H2O2 for 4 h
Procedure, shortened: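 A549 cells in DMEM with 10% FBS and penicillin/streptomycin at 37 °C, 5% CO2, pretreated with test compound for 24 h, then given 800 μM H2O2 for 4 h. Untreated and H2O2-only groups run alongside. Viability by MTT (0.5 mg mL−1, 4 h, DMSO solubilisation, A490) as % of (ODtest − ODblank)/(ODcontrol − ODblank). n = 4; ANOVA with LSD post hoc test.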

[2] = DPPH radical scavenging assay
Procedure, shortened: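 Test compound dissolved in DMSO and diluted in ethanol; a series of concentrations mixed with 2 mL DPPH solution (3.94 mg per 100 mL anhydrous ethanol). Kept 30 min at room temperature in the dark, then A519 read. Scavenging calculated as % of (Acontrol − Asample)/Acontrol. Vitamin C served as reference.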

A549 cells [3] = test: In vitro cytotoxicity, MTT assay; assay type: cell-based, human; details: 48 h
Procedure, shortened: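 A549 cells (DMEM, 10% FBS, penicillin/streptomycin, 37 °C, 5% CO2) seeded at 5 × 10³ per well and left overnight. Exposed 48 h to test compound at 6.25–200 μM. MTT (0.5 mg mL−1 in DMEM) added for 4 h; formazan dissolved in DMSO; A490 read. Viability taken as % of (ODtest − ODblank)/(ODcontrol − ODblank); means ± SD.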

Structure (SMILES)	free radical scavenging effect compared with vitamin C [2]	viability of A549 cells (A549 cells [3]; concentration ≤200 μM)	further results
O=C(O)/C=C/c1ccc(O)c(O)c1 [Caffeic acid]			prevention of 800 μM H2O2 induced decrease in cell viability (A549 cells [1]): could not prevent
NS(=O)(=O)c1ccc(NC(=O)/C=C\c2ccc(O)c(O)c2)cc1 [CASN, (Z)-3-(3,4-Dihydroxyphenyl)-N-(4-sulfamoylphenyl)acrylamide]	higher	not significantly decreased	
COc1cnc(NS(=O)(=O)c2ccc(NC(=O)/C=C\c3ccc(OC(C)=O)c(OC(C)=O)c3)cc2)nc1 [ACASMD, (Z)-4-(3-(4-(N-(5-Methoxypyrimidin-2yl)sulfamoyl)phenylamino)-3-oxoprop-1-enyl)-1,2-phenylene diacetate]		not significantly decreased	
CC(=O)Oc1ccc(/C=C\C(=O)Nc2ccc(S(N)(=O)=O)cc2)cc1OC(C)=O [ACASN, (Z)-4-(3-Oxo-3-(4-sulfamoylphenylamino)prop-1-enyl)-1,2-phenylene diacetate]		not significantly decreased	
CC(=O)Oc1ccc(/C=C\C(=O)Nc2ccc(S(=O)(=O)Nc3ncccn3)cc2)cc1OC(C)=O [ACASDZ, (Z)-4-(3-Oxo-3-(4-(N-pyrimidin-2ylsulfamoyl)phenylamino)prop-1-enyl)-1,2-phenylene diacetate]		not significantly decreased	
O=C1O[C@H]([C@@H](O)CO)C(O)=C1O [Vitamin C]			prevention of 800 μM H2O2 induced decrease in cell viability (A549 cells [1]): could not prevent
O=C(/C=C\c1ccc(O)c(O)c1)Nc1ccc(S(=O)(=O)Nc2ncccn2)cc1 [CASDZ, (Z)-3-(3,4-Dihydroxyphenyl)-N-(4-(N-pyrimidin-2-ylsulfamoyl)phenyl)acrylamide]	higher	not significantly decreased	growth of A549 cells (A549 cells [3]; concentration of 200 μM): significantly inhibits
COc1cnc(NS(=O)(=O)c2ccc(NC(=O)/C=C\c3ccc(O)c(O)c3)cc2)nc1 [CASMD, (Z)-3-(3,4-Dihydroxyphenyl)-N-(4-(N-(5-methoxypyrimidin-2-yl)sulfamoyl)phenyl)acrylamide]	higher	not significantly decreased	viability of A549 cells (A549 cells [3]; concentration ≤100 μM): not significantly decreased
